Test system: MS2 coat protein
Assay: apparent Kd, MS2 coat protein; higher = weaker binding; RNA-MaP array; FMN 200 µM where present
In short: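 Stalled E. coli RNA polymerase produced the designs on Illumina sequencing-chip clusters. SNAP-549-labelled MS2 coat protein was added from 0.7 or 1.5 nM, doubling to 3 µM, without and then with constant ligand, in 100 mM Tris-HCl pH 7.5, 80 mM KCl, 4 mM MgCl2, BSA, DTT, yeast tRNA and Tween-20. The apparent Kd is the median of filtered per-cluster fits of green signal normalised to red-channel RNA signal and control-cluster median Fmax.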

[1] = designed as: OFF switch for flavin mononucleotide, no ligand
[2] = ligand present: flavin mononucleotide, designed as: OFF switch for flavin mononucleotide
[3] = designed as: ON switch for flavin mononucleotide, no ligand
[4] = ligand present: flavin mononucleotide, designed as: ON switch for flavin mononucleotide

| Sequence | apparent Kd [1] | apparent Kd [2] | apparent Kd [3] | apparent Kd [4] |
| --- | --- | --- | --- | --- |
| AUGGAACAUGAGGAUCACCCAUGUGAGGAUAUGUGAGAAGGAUUUGAGAUGGAGAGGGACAGAAGGCACUAGGA | 54.4 nM | 37.9 nM |  |  |
| GGGUACACCGGAGGAUAUCAUGUAAAUACAUGAGGAUCACCCAUGUCGAUGGAGACAUCGGAGAUUGAGAAGGCCGAUGUACCG |  |  | 155 nM | 9.1 nM |
| AUUGUUAAGGUAGGAUAUAGUAAAAUGAUUUAAUUAGAAGGAUCUCACAUGAGGAUCACCCAUGUAAGAGGAUUACCCAUGUAU | 14.5 nM | 13.2 nM |  |  |
| GGACAUUUACAGAAGGGCAAAUUUUAUAGUGAAUAUUUAGUUCUGAUUUGCAGGAUAUGUUGAACAUGAGGAUCACCCAUGUCC |  |  | 18.3 nM | 10.9 nM |
| GUUAUGUUAGGAUAUGCUUAUGGUGGAUAAUCAGAUAUGAUGCAGAAGGGACAUGAGGAUCACCCAUGUACUGU | 21 nM | 23.8 nM |  |  |
| AAGAAACAUGAGGAUCACCCAUGUAAAUUUAAGAGAGGAUAUCGUACAUGGAAGAUUUAACGAGAAGGCUCUAGAA |  |  | 26 nM | 16.1 nM |
| AUAUAGCGAGGAUAUACAUGAGGAUCACCCAUGUGGUAGUAGAUACGGUAGAGCUAGUGUAGAAGGCGCUAUGA | 463 nM | 160 nM |  |  |
| GUAGCAUACAGAGGAUAUUCAAAACCGGAAACGGACAUGAGGAUCACCCAUGUGGCGAAAGCCUGGGAGAAGGCUGAAUGCUAC |  |  | 28.6 nM | 14.2 nM |
| UAUACUAGAUAGGAUAUACUAUAUAUAUUAUUCGUAGAAGGAUCUACAUGAGGAUCACCCAUGUUAACAGCAGU | 47.6 nM | 37 nM |  |  |
| ACUUGCUUGCAGAAGGGUGACAUGAGGAUCACCCAUGUAGCGGGCUGGCGUAAAGUCAGCGCGCCACAGGAUAUGCAGGCCUCG |  |  | 61.2 nM | 47.6 nM |
| ACGAGCAAGAUUAUUAUGAAUAAACAUGAGGAUCACCCAUGUAAGGAUAUGCAGUGGAAUACACUGCAGAAGGUACAUAGCUCG | 11.3 nM | 44.2 nM |  |  |
| CAAUUCCGAGGAUAUACAUGAGGAUCACCCAUGUCGGGCCUCAGCGUUUAGCGCGUAAGUAGAAGGUGGGUUUC | 30.4 nM | 41.1 nM |  |  |
| GAGUGUGAAUAAGGAUAUAUGAGAGAGUGAGUAAUAGAAGGUAUACAAACAUGAGACAUGAGGAUCACCCAUGUAUCACCCAUG |  |  | 20.8 nM | 16.1 nM |
| UAGUAGAUCCGAGGAUAUACAAUCCGGAAACGGUACAUGAGGAUCACCCAUGUAGAAGGCGGAUCUACAGGUACUAAAGUACCA | 5.68 nM | 7.82 nM |  |  |
| AAUUAUUAUCGAGGAUAUCGUAUUGAAAUAAUAUGAGAAGGCGGGAUAAACAUGAGGAUCACCCAUGUGAGCCUGAUGCUUGUG | 19.2 nM | 35.4 nM |  |  |
| AUUACAAUUGUAUACAUGAGGAUCACCCAUGUCAAAAGUCAUGAGGAUAUGGUAUUGUAGUUAUUCCAGAAGGCAUAAAGCUAA |  |  | 29.2 nM | 16.4 nM |
| GCAUACAUUCGAGGAUAUCGGUGAACAAAUUAACGAGAAGGCGAUAGAAUGUCUCAUCUUAUGAACAUGAGGAUCACCCAUGUA |  |  | 30 nM | 26.2 nM |
| AAAAUGGUACAGAAGGCGGAGCCCAACAUGAGGAUCACCCAUGUAUGGGUGUCGUCAGUAGUUACCGAGGAUAUGUAUCGGUAU | 6.42 nM | 7.1 nM |  |  |
| AUAUAGGCUAACAUGAGGAUCACCCAUGUGUUAUACUUAAUAUAGGAUAUGUUUAUACUUUUUGGGCAGAAGGAUGGCCUAUAU |  |  | 36.4 nM | 27.3 nM |
| CGCACUAUACAUGAGGAUCACCCAUGUUAACAUGAGCUAUUCAGAAGGCAUAAUUAGAGAAUAAAUGAGGAUAUGAUUAGUGCG |  |  | 34.7 nM | 18.8 nM |
| AUUCAACAUGAGGAUCACCCAUGUGAGGAUAUCGUAUACUACUGUUGCAAUACUUAGACGAGAAGGCACACCGU | 18.9 nM | 25.1 nM |  |  |

From the EternaBench riboswitch data
